Here are results for two compounds from ChEMBL document CHEMBL1152451 (J Med Chem, 2009).

One may read the bioavailability as the share of a dose that reaches the circulation, judged against a reference dose that is usually intravenous. What is called half-life is the time needed for the level to fall by half in the phase considered. A high value points to slow loss.

Structures are written as SMILES.

What all share (format): ADME, organism-based
In series [1] the test system is Rattus norvegicus. Description: Increase in endogenous 20-HETE level in spontaneously hypersensitive rat kidney at 300 mg/kg, po for 8 days by LC/MS/MS analysis. Also on record: dose 300 mg/kg, route oral. The note with it: in vivo, 192 h. The method in brief:
(§1)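 SHRs given daily oral doses, with kidneys analysed for endogenous epoxide/diol ratios and for 20-HETE. A parallel PK group of SHRs was sampled on the eighth day of dosing at 4 and 24 h postdose.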

A short description of series [2]: Drug level in spontaneously hypersensitive rat at 300 mg/kg, po qd for 8 days measured after 4 hrs post dose. On the set-up: dose 300 mg/kg, route oral. The note with it: spontaneously hypersensitive rat (SHR), in vivo, read-out: Drug uptake.
Series [3] can be described thus: Drug level in spontaneously hypersensitive rat at 300 mg/kg, po qd for 8 days measured after 24 hrs post dose. Also on record: dose 300 mg/kg, route oral. As to conditions: spontaneously hypersensitive rat (SHR), in vivo, read-out: Drug uptake.
Series [4] relates to Rattus norvegicus. As to the kind of experiment: Increase in endogenous 14,15-EET/DHET ratio in spontaneously hypersensitive rat kidney at 300 mg/kg, po for 8 days by LC/MS/MS analysis. On the set-up: dose 300 mg/kg, route oral. As to conditions: in vivo, 192 h. In outline:
as §1

Series [5] can be described thus: Bioavailability in spontaneously hypersensitive rat at 1 mg/kg, iv and 2 mg/kg, po. As to conditions: spontaneously hypersensitive rat (SHR), in vivo.
Series [6] can be described thus: Clearance in spontaneously hypersensitive rat at 1 mg/kg, iv and 2 mg/kg, po. The note with it: spontaneously hypersensitive rat (SHR), in vivo.
Series [7] can be described thus: Half life in spontaneously hypersensitive rat at 1 mg/kg, iv and 2 mg/kg, po. The note with it: spontaneously hypersensitive rat (SHR), in vivo.
Series [8] can be described thus: Volume of distribution at steady state in spontaneously hypersensitive rat at 1 mg/kg, iv and 2 mg/kg, po. As to conditions: spontaneously hypersensitive rat (SHR), in vivo, read-out: Vdss.

With `O=C(N[C@@H]1C[C@H]1c1ccccc1)N1CCC(c2nc(-c3ccccn3)no2)CC1`, the “fold change (FC)” value is recorded as 2.5 in the series on Rattus norvegicus [1] and 2 in the series on Rattus norvegicus [4]. In series [2], the concentration at 4 h stood at 35 µM. Moreover, the concentration at 24 h in series [3] stood at 20 µM.
On to `O=C(NC1CC1c1ccccc1)N1CCC(c2nc(-c3ccccn3)no2)CC1` (stereo in doubt; 2d), for which the bioavailability in series [5] was found to be 77%. In series [6], the clearance is 29 mL/min/kg. Also, in series [7], the half-life is 1.4 h. The Vd in series [8] worked out at 2.7 L/kg.
